The source made the active and inactive calls. The rule behind the calls is not given here.
Experiments:
Pseudomonas aeruginosa [1] = assay: Antibacterial activity against Pseudomonas aeruginosa CICC 10419 after 18 hrs by broth microdilution method; format: functional; conditions: CICC 10419, 18 h
How it was run: (§1)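 Broth microdilution in Mueller-Hinton broth. Exponential-phase bacteria (37 °C, 220 rpm shaking) were diluted to about 1 × 10^6 CFU/mL and mixed 1:1 with two-fold serial peptide dilutions. MIC is the lowest concentration with no visible turbidity after 18 h at 37 °C. Controls were uninoculated MHB and untreated culture. Run at least three times, two replicates each.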

Pseudomonas aeruginosa [2] = assay: Antibacterial activity against Pseudomonas aeruginosa CICC 21625 after 18 hrs by broth microdilution method; format: functional; conditions: CICC 21625, 18 h; how it was run: as §1
Pseudomonas aeruginosa [3] = assay: Antibacterial activity against Pseudomonas aeruginosa CICC 21630 after 18 hrs by broth microdilution method; format: functional; conditions: CICC 21630, 18 h; how it was run: as §1
Pseudomonas aeruginosa [4] = assay: Antibacterial activity against gentamicin-resistant Pseudomonas aeruginosa 11421 after 18 hrs by broth microdilution method; format: functional; conditions: Pseudomonas aeruginosa, 11421, 18 h
How it was run: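 Broth microdilution in Mueller-Hinton broth. Exponential-phase bacteria (37 °C, 220 rpm shaking) were diluted to about 1 × 10^6 CFU/mL and mixed 1:1 with two-fold serial peptide dilutions. Controls were uninoculated MHB and untreated culture. Run at least three times, two replicates each.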

Pseudomonas aeruginosa [5] = assay: Antibacterial activity against Pseudomonas aeruginosa 21328 clinical isolate after 18 hrs by broth microdilution method; format: functional; conditions: Pseudomonas aeruginosa, 21328, 18 h
Pseudomonas aeruginosa [6] = assay: Antibacterial activity against Pseudomonas aeruginosa 25349 clinical isolate after 18 hrs by broth microdilution method; format: functional; conditions: Pseudomonas aeruginosa, 25349, 18 h
Pseudomonas aeruginosa [7] = assay: Antibacterial activity against Pseudomonas aeruginosa 26305 clinical isolate after 18 hrs by broth microdilution method; format: functional; conditions: Pseudomonas aeruginosa, 26305, 18 h
RAW264.7 [8] = assay: Cytotoxicity in mouse RAW264.7 cells after 24 hrs by MTT assay; format: cell-based; conditions: raw264.7, 24 h
Pseudomonas aeruginosa [9] = assay: Antibacterial activity against Pseudomonas aeruginosa ATCC 27853 assessed as induction of outer membrane permeabilization by measuring NPN uptake by spectrofluorophotometric analysis; format: functional
How it was run: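 Exponential-phase cells were washed in HEPES pH 7.4 with 5 mM glucose and diluted to about 10^5 CFU/mL. NPN was added at 10 µM final, then peptide at varying concentrations. Fluorescence (ex 350/em 420 nm) was followed to plateau. Values are % NPN uptake relative to polymyxin B at 10 mg/L (100%). Three experiments, duplicates.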

Pseudomonas aeruginosa [10] = assay: Drug uptake in Pseudomonas aeruginosa ATCC 27853 treated with FITC-labeled compound at MIC after 30 mins by confocal fluorescence microscopy; format: ADME; conditions: 0.5 h
How it was run: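 Cells were pelleted at 5,000 g for 5 min, washed three times in PBS, smeared and imaged by confocal microscopy with 488 nm excitation.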

RAW264.7 [11] = assay: Downregulation of LPS-induced TNF-alpha level in mouse RAW264.7 cells at 10 mg/L after 18 hrs by ELISA; format: functional, cell-based
How it was run: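 ELISA of secreted TNF-α in culture medium of RAW264.7 cells treated 18 h with LPS 100 ng/mL alone or with peptide at 10 mg/L. Samples were run in duplicate; release was normalized to untreated controls.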

RAW264.7 [12] = assay: Downregulation of LPS-induced TNF-alpha mRNA expression in mouse RAW264.7 cells at 10 mg/L after 18 hrs by real-time PCR analysis; format: functional, cell-based
How it was run: (§2)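 qRT-PCR: RAW264.7 cells were stimulated with LPS (100 ng/mL) with or without peptide at 10 mg/L for 18 h at 37 °C. Total RNA was taken up with TRIzol. Transcript levels were normalized to GAPDH and expressed as fold change versus untreated cells. Three experiments, triplicates each.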

RAW264.7 [13] = assay: Downregulation of LPS-induced IL-6 mRNA expression in mouse RAW264.7 cells at 10 mg/L after 18 hrs by real-time PCR analysis; format: functional, cell-based; how it was run: as §2
RAW264.7 [14] = assay: Downregulation of LPS-induced IL-1beta mRNA expression in mouse RAW264.7 cells at 10 mg/L after 18 hrs by real-time PCR analysis; format: functional, cell-based; how it was run: as §2
RAW264.7 [15] = assay: Inhibition of LPS-induced TLR4 negative regulation in mouse RAW264.7 cells at 10 mg/L after 18 hrs by Western blot analysis; format: functional, cell-based
How it was run: (§3)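 Western blot of RAW264.7 lysates after 18 h with LPS at 100 ng/mL, with or without peptide at 10 mg/L. Lysates were run on 8% or 12% SDS-PAGE, transferred to PVDF and blocked in 5% milk/TBST. Primary antibodies were applied at 4 °C overnight, then HRP secondary and ECL detection. β-actin was the loading control.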

RAW264.7 [16] = assay: Inhibition of LPS-induced IkappaB-alpha protein degradation in mouse RAW264.7 cells at 10 mg/L after 18 hrs by Western blot analysis; format: functional, cell-based; how it was run: as §3
RAW264.7 [17] = assay: Inhibition of LPS-induced iNOS expression in mouse RAW264.7 cells at 10 mg/L after 18 hrs by Western blot analysis; format: functional, cell-based; how it was run: as §3
Pseudomonas aeruginosa [18] = assay: Antibacterial activity against Pseudomonas aeruginosa ATCC 27853 after 18 hrs in presence of KCl by broth microdilution method; format: functional; conditions: ATCC 27853, 18 h
How it was run: (§4)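 Broth microdilution MIC against ATCC 27853 in Mueller-Hinton broth with added salt at final concentrations: NaCl 150 mM, KCl 4.5 mM, NH4Cl 6 µM, ZnCl2 8 µM, FeCl3 4 µM. Inoculum about 1 × 10^6 CFU/mL from exponential phase, mixed 1:1 with two-fold peptide dilutions. MIC read as no visible turbidity after 18 h at 37 °C.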

Pseudomonas aeruginosa [19] = assay: Antibacterial activity against Pseudomonas aeruginosa ATCC 27853 after 18 hrs in presence of NH4Cl by broth microdilution method; format: functional; conditions: ATCC 27853, 18 h; how it was run: as §4
Pseudomonas aeruginosa [20] = assay: Antibacterial activity against Pseudomonas aeruginosa ATCC 27853 after 18 hrs in presence of MgCl2 by broth microdilution method; format: functional; conditions: ATCC 27853, 18 h
How it was run: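 Broth microdilution MIC in MHB against the reference strain. About 1 × 10^6 CFU/mL exponential-phase inoculum mixed 1:1 with two-fold peptide dilutions in medium containing 1 mM MgCl2 (final). Lowest concentration with no visible turbidity after 18 h at 37 °C.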

Pseudomonas aeruginosa [21] = assay: Antibacterial activity against Pseudomonas aeruginosa ATCC 27853 after 18 hrs in presence of FeCl3 by broth microdilution method; format: functional; conditions: ATCC 27853, 18 h; how it was run: as §4
Pseudomonas aeruginosa [22] = assay: Antibiofilm activity in Pseudomonas aeruginosa ATCC 27853 assessed as reduction in biomass after 24 hrs by crystal violet staining-based method; format: functional
How it was run: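 Overnight culture was diluted 1:100 and grown 24 h at 37 °C to form biofilms. Loose cells were removed and fresh broth added with peptide at 1×, 4× or 8× MIC for another 24 h. Biofilms were stained with 0.1% crystal violet for 10 min, washed, and dye extracted in 95% ethanol before reading absorbance. Results are % of untreated biofilm; three repeats in duplicate, mean ± SD.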

Pseudomonas aeruginosa [23] = assay: Antibiofilm activity against Pseudomonas aeruginosa ATCC 27853 assessed as reduction in cell density of biofilm at 4 times MIC after 1 hr by SEM analysis; format: functional
How it was run: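 Biofilm imaging: biofilms grown on sterile coverslips in 12-well wells were treated with peptides at 4 × MIC for 1 h, then fixed overnight in 2.5% glutaraldehyde and viewed by SEM. Untreated control. At least three repeats.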

Escherichia coli = assay: microbe, parasite or virus in culture; conditions: ATCC 25922, 18 h

Substance | MIC (Pseudomonas aeruginosa [1]) [µg/mL] | MIC (Pseudomonas aeruginosa [2]) [µg/mL] | MIC (Pseudomonas aeruginosa [3]) [µg/mL] | MIC (Pseudomonas aeruginosa [4]) [µg/mL] | MIC (Pseudomonas aeruginosa [5]) [µg/mL] | MIC (Pseudomonas aeruginosa [6]) [µg/mL] | MIC (Pseudomonas aeruginosa [7]) [µg/mL] | CC10 (RAW264.7 [8]) [µg/mL] | Activity (Pseudomonas aeruginosa [9]) | Drug uptake (Pseudomonas aeruginosa [10]) | Activity (RAW264.7 [11]) | Activity (RAW264.7 [12]) | Activity (RAW264.7 [13]) | Activity (RAW264.7 [14]) | inhibition (RAW264.7 [15]) | inhibition (RAW264.7 [16]) | inhibition (RAW264.7 [17]) | MIC (Pseudomonas aeruginosa [18]) [µg/mL] | MIC (Pseudomonas aeruginosa [19]) [µg/mL] | MIC (Pseudomonas aeruginosa [20]) [µg/mL] | further results
H-LRRLRRRWWRRRLRRL-NH2 | 16 | 16 | 8 | 16 | 32 | 16 | 8 | 128 | Dose-dependent effect | Active | Active | Active | Active | Active | Active | Active | Active | 8 | 8 | 32 | MIC (Pseudomonas aeruginosa [21]): 8 µg/mL; Activity (Pseudomonas aeruginosa [22]): Dose-dependent effect; Activity (Pseudomonas aeruginosa [23]): Active; MIC (Escherichia coli): 16 µg/mL
H-LRRLRRRWWWRRRLRRL-NH2 | 8 | 8 | 4 | 8 | 4 | 4 | 4 | 256 | Dose-dependent effect | Active | Active | Active | Active | Active | Active | Active | Active | 4 | 4 | 16 | MIC (Pseudomonas aeruginosa [21]): 4 µg/mL; Activity (Pseudomonas aeruginosa [22]): Dose-dependent effect; Activity (Pseudomonas aeruginosa [23]): Active; MIC (Escherichia coli): 4 µg/mL

Reference: ChEMBL document CHEMBL4007441, “Novel Design of Heptad Amphiphiles To Enhance Cell Selectivity, Salt Resistance, Antibiofilm Properties and Their Membrane-Disruptive Mechanism” (J Med Chem, 2017)
